Experiment [1] concerns HepG2. Kind of experiment: Cytotoxicity against human HepG2 cells assessed as reduction in cell viability after 48 hrs by MTT assay. Format: functional, cell-based. Particulars: HepG2, 48 h. The procedure, abridged: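 HepG2 seeded at 3×10^3/well, grown 24 h, then exposed to compounds for 48 h. MTT (0.5 mg/mL) added for 4 h, formazan dissolved in DMSO, absorbance read at 570 nm. IC50 = concentration giving 50% loss of viability; mean ± SD of three determinations.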

Experiment [2] has as its system HepG2. In words: Induction of apoptosis in human HepG2 cells assessed as early apoptotic cells at 5 mM after 24 hrs by Annexin V-FITC/propidium iodide staining based flow cytometry (reference value: 2.8%). Format: functional. The procedure, abridged:
(§1)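 HepG2 plated at 5×10^5/well, grown 24 h, then treated 24 h; where indicated, 1 h pretreatment with 5 mM GSH or NAC. Cells stained with Annexin V-FITC/PI; 10,000 cells per sample analysed by flow cytometry into early apoptotic, late apoptotic and necrotic quadrants; triplicate.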
(In general: In flow cytometry, cells or beads pass a laser one at a time.)

Experiment [3] relates to HepG2. In words: Induction of apoptosis in human HepG2 cells assessed as late apoptotic cells at 5 mM after 24 hrs by Annexin V-FITC/propidium iodide staining based flow cytometry (reference value: 5.4%). The format is functional. The procedure, abridged: as §1
Experiment [4] concerns HepG2. In words: Induction of apoptosis in human HepG2 cells assessed as necrotic cells at 5 mM after 24 hrs by Annexin V-FITC/propidium iodide staining based flow cytometry (reference value: 1.6%). The format is functional. Put shortly: as §1

pIC50: −log10 of the molar value.

A word on the pIC50: it is the IC50 on a negative log10 scale, so that one unit is a factor of ten. Turning to `O=C(/C=C/c1ccccc1O)CC(=O)/C=C/c1ccccc1O`, in experiment [1], the pIC50 was 4.30. On the same count and under the same terms, then `O=C(/C=C/c1ccc(O)cc1)CC(=O)/C=C/c1ccc(O)cc1` [BISDEMETHOXYCURCUMIN], with 4.12. As for `N[C@@H](CCC(=O)N[C@@H](CS)C(=O)NCC(=O)O)C(=O)O` [GLUTATHIONE], the figures for the Activity in experiment [2], in experiment [3] and in experiment [4] were 2.5%, 5.5% and 2.1%, respectively.

Consider `O=C(/C=C/c1ccc(C(F)(F)F)cc1)CC(=O)/C=C/c1ccc(C(F)(F)F)cc1`, for which the pIC50 in experiment [1] is below 3.70. `COc1cc(/C=C/C(=O)CC(=O)/C=C/c2ccc(O)c(OC)c2)ccc1O` [CURCUMIN]: the pIC50 in experiment [1] is 4.28. In the case of `CC(=O)N[C@@H](CS)C(=O)O` [ACETYLCYSTEINE], the Activity in experiment [2] was determined as 2.6%; in experiment [3] it was 6.6%; in experiment [4], 1.9%. In the case of `COc1ccc(/C=C/C(=O)CC(=O)/C=C/c2ccc(OC)cc2)cc1`, in experiment [1], the pIC50 is below 3.70.

For the origin of these results see ChEMBL document CHEMBL3779898, “3,3'-OH curcumin causes apoptosis in HepG2 cells through ROS-mediated pathway” (Eur J Med Chem, 2016).
